# Calls of active or inactive are those of the source. The rule behind the calls is not given here.
# Tested on: Brain
# Assay: Biodistribution in ddY mouse brain at 4.2 to 6.3 kBq, iv after 30 mins
# Assay type: ADME, organism-based
# Conditions: in vivo, 0.5 h
# Summary of the method: (§1)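 [125I]-labelled ligand in saline with 10% ethanol, given by tail-vein injection to normal ddY mice (5 weeks old, 23–25 g). Mice killed at set times post-injection. Organs removed and weighed, radioactivity gamma-counted, expressed as % injected dose per gram. Mean (SD) of five mice per time point.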
row,Drug uptake [% ID/g],Compound
1,0.31,CN(C)c1ccc(/C=C/C(=O)c2ccc([125I])s2)cc1

# Tested on: Brain
# Assay: Biodistribution in ddY mouse brain at 4.2 to 6.3 kBq, iv after 10 mins
# Assay type: ADME, organism-based
# Conditions: in vivo
# Summary of the method: as §1
row,Drug uptake [% ID/g],Compound
1,0.75,CN(C)c1ccc(/C=C/C(=O)c2ccc([125I])s2)cc1

# Tested on: Brain
# Assay: Biodistribution in ddY mouse brain at 4.2 to 6.3 kBq, iv after 60 mins
# Assay type: ADME, organism-based
# Conditions: in vivo, 1 h
# Summary of the method: as §1
row,Drug uptake [% ID/g],Compound
1,0.21,CN(C)c1ccc(/C=C/C(=O)c2ccc([125I])s2)cc1

# Tested on: Brain
# Assay: Biodistribution in ddY mouse brain at 4.2 to 6.3 kBq, iv after 2 mins
# Assay type: ADME, organism-based
# Conditions: in vivo
# Summary of the method: as §1
row,Drug uptake [% ID/g],Compound
1,2.46,CN(C)c1ccc(/C=C/C(=O)c2ccc([125I])s2)cc1

# Biological target: not listed separately
# Assay: Displacement of [125I]DMIC from amyloid beta 1-42 aggregates
# Set-up: species or system Homo sapiens
# Conditions: not given
row,Ki [nM],Compound
1,1130,CN(C)c1ccc(/C=C/C(=O)c2ccc(I)cc2)o1
2,121,Nc1ccc(/C=C/C(=O)c2ccc(I)s2)cc1
3,137,CN(C)c1ccc(/C=C/C(=O)c2ccc(I)s2)s1
4,13.3,CN(C)c1ccc(C(=O)/C=C/c2ccc(I)cc2)cc1
5,476,Nc1ccc(C(=O)/C=C/c2ccc(Br)s2)cc1
6,908,O=C(/C=C/c1ccco1)c1ccc(I)cc1
7,> 10000,Cc1ccc2c(c1)sc(-c1ccc(N(C)C)cc1)[n+]2C [THIOFLAVIN T]
8,> 10000,O=C(/C=C/c1nccs1)c1ccc(I)cc1
9,113,CN(C)c1ccc(/C=C/C(=O)c2ccc(I)cc2)s1
10,2650,CN(C)c1ccc(/C=C/C(=O)c2ccc(Br)o2)s1
11,3.9,CN(C)c1ccc(/C=C/C(=O)c2ccc(I)s2)cc1
12,198,CNc1ccc(C(=O)/C=C/c2ccc(Br)s2)cc1
13,14.1,CNc1ccc(/C=C/C(=O)c2ccc(I)s2)cc1
14,126,CN(C)c1ccc(/C=C/C(=O)c2ccc(Br)o2)cc1
15,106,CN(C)c1ccc(C(=O)/C=C/c2ccc(Br)s2)cc1
16,93,O=C(/C=C/c1ccsc1)c1ccc(I)cc1
17,102,O=C(/C=C/c1cccs1)c1ccc(I)cc1
18,797,O=C(/C=C/c1ncc[nH]1)c1ccc(I)cc1
19,23.9,CNc1ccc(C(=O)/C=C/c2ccc(I)cc2)cc1
20,125,O=C(/C=C/c1ccoc1)c1ccc(I)cc1
21,> 10000,Nc1c(/N=N/c2ccc(-c3ccc(/N=N/c4cc(S(=O)(=O)O)c5ccccc5c4N)cc3)cc2)cc(S(=O)(=O)O)c2ccccc12 [CONGO RED]
22,151,O=C(/C=C/c1ccccc1)c1ccc(I)cc1
23,> 10000,CN(C)c1ccc(/C=C/C(=O)c2ccc(Br)o2)o1
24,248,Nc1ccc(C(=O)/C=C/c2ccc(I)cc2)cc1
25,1610,CN(C)c1ccc(/C=C/C(=O)c2ccc(I)s2)o1

# Species: Mus musculus
# Assay: Binding affinity for beta amyloid plaques in Alzheimer's mouse model brain
# Conditions: not given
# Summary of the method: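 Paraffin sections, 5 µm, of formaldehyde-fixed Alzheimer's model mouse brain. Deparaffinised, held in PBS 30 min, stained with compound at 100 µM in 50% ethanol, washed in PBS 15 min, then mounted. Fluorescence read by confocal microscopy at 458 excitation and 540–580 emission. Serial sections immunostained for β-amyloid with DAB.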
row,Activity,Compound
1,Active,CN(C)c1ccc(/C=C/C(=O)c2ccc(I)s2)cc1

# Reference: ChEMBL document CHEMBL1149675, “Structure-activity relationship of chalcones and related derivatives as ligands for detecting of beta-amyloid plaques in the brain” (Bioorg Med Chem, 2007)
